Activity calls are given as the source filed them.
Experiments:
Mus musculus [1] = test: Smoke cessation activity in sc dosed ICR mouse assessed as inhibition of nicotine-induced increase in locomotor activity administered 15 mins before nicotine challenge measured after 5 mins of nicotine infusion; assay type: functional, organism-based
[2] = target: Neuronal acetylcholine receptor; alpha4/beta2 (Homo sapiens, UniProt P17787+P43681); test: Agonist activity at alpha4beta2 nicotinic receptor in human SH-EP1 cells assessed as induction of radiolabeled Rb+ influx at 0.005 to 100 uM by liquid scintillation counting; assay type: functional, cell-based
Summary of the method: (§1)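 Cells were labelled with ⁸⁶Rb⁺ for at least 4 h, then exposed for 5 min in efflux buffer (pH 7.4) to test ligand alone at ~5 nM to 100 μM. The lines were TE671/RD (muscle α1β1γδ), SH-SY5Y (α3β4*) and transfected SH-EP1-hα4β2 or -hα4β4. Efflux was Cerenkov-counted. Non-specific efflux was subtracted, and results were normalized to specific efflux from carbamylcholine (1 mM; 3 mM for SH-SY5Y).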

Mus musculus [3] = test: Smoke cessation activity in sc dosed ICR mouse assessed as inhibition of nicotine-induced antinociception administered 15 mins before nicotine challenge measured after 5 mins of nicotine infusion by hotplate assay; assay type: functional, organism-based
Summary of the method: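 Male ICR mice (20–25 g) were pretreated with saline or test drug 15 min before nicotine at 2.5 mg/kg sc. They were tested 5 min later on a 55 °C hot plate (40 s cutoff), and the result was expressed as %MPE. AD₅₀ came from at least four doses, with at least 8 mice per dose.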

SH-EP1 = test: Selectivity ratio of IC50 for alpha4beta2 nicotinic receptor in human SH-EP1 cells to IC50 for IC50 for human NET; assay type: cell-based
Mus musculus [4] = test: Toxicity in sc dosed ICR mouse assessed occurrence of sedation; assay type: organism-based; settings: in vivo
[5] = target: T1, Neuronal acetylcholine receptor; alpha4/beta4 (Homo sapiens, UniProt P30926+P43681); test: Agonist activity at alpha4beta4 nicotinic receptor in human SH-EP1 cells assessed as induction of radiolabeled Rb+ influx at 0.005 to 100 uM by liquid scintillation counting; assay type: functional, cell-based; summary of the method: as §1
Mus musculus [6] = test: Toxicity in sc dosed ICR mouse assessed occurrence of convulsion; assay type: organism-based; settings: in vivo
Mus musculus [7] = test: Smoke cessation activity in sc dosed ICR mouse assessed as inhibition of nicotine-induced antinociception administered 15 mins before nicotine challenge measured after 5 mins of nicotine infusion by tail-flick assay; assay type: functional, organism-based
Summary of the method: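 Radiant-heat tail-flick latency was read 5 min later (10 s cutoff; baseline 2–4 s) and expressed as %MPE. AD₅₀ came from at least four doses, with at least 8 mice per dose.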

Mus musculus [8] = test: Smoke cessation activity in sc dosed ICR mouse assessed as inhibition of nicotine-induced hypothermia administered 15 mins before nicotine challenge measured after 30 mins of nicotine infusion; assay type: functional, organism-based
Summary of the method: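 Male ICR mice (20–25 g) were pretreated with test drug or saline 15 min before nicotine at 2.5 mg/kg sc. Rectal temperature was taken before and 30 min after nicotine, and the change was calculated. Room temperature was 21–24 °C. AD₅₀ came from at least four doses, with at least 8 mice per dose.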

SH-SY5Y = test: Selectivity ratio of IC50 for alpha3beta4 nicotinic receptor in human SH-SY5Y cells to IC50 for IC50 for human NET; assay type: cell-based
[9] = target: T1, Neuronal acetylcholine receptor; alpha4/beta4; test: Antagonist activity at alpha4beta4 nicotinic receptor in human SH-EP1 cells assessed as inhibition varbamylcholine-induced radiolabeled Rb+ influx at by liquid scintillation counting; assay type: functional, cell-based
Summary of the method: (§2)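 ⁸⁶Rb⁺-loaded human cells were given a 5-min efflux with carbamylcholine at EC₈₀–EC₉₀ plus graded test ligand. Non-specific efflux, taken with 100 μM mecamylamine or buffer, was subtracted. IC₅₀ came from a Hill fit of three independent experiments, with SEM given as a multiplication factor.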

[10] = target: Sodium-dependent serotonin transporter (Homo sapiens, UniProt P31645); test: Inhibition of [3H]serotonin reuptake at human SERT expressed in HEK293 cells after 90 mins by scintillation counting; assay type: cell-based
[11] = target: Sodium-dependent noradrenaline transporter (Homo sapiens, UniProt P23975); test: Inhibition of [3H]norepinephrine reuptake at human NET expressed in HEK293 cells after 90 mins by scintillation counting; assay type: cell-based
Summary of the method: (§3)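 Uptake of [³H]DA or [³H]NE was measured in HEK293 cells stably expressing human DAT or NET. Values are from three independent experiments, each run in triplicate.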

[12] = target: Sodium-dependent dopamine transporter (Homo sapiens, UniProt Q01959); test: Inhibition of [3H]dopamine reuptake at human DAT expressed in HEK293 cells after 90 mins by scintillation counting; assay type: cell-based; summary of the method: as §3
[13] = target: Acetylcholine receptor; alpha1/beta1/delta/gamma (Homo sapiens, UniProt P02708+P07510+P11230+Q07001); test: Antagonist activity at alpha-1-beta-1-gamma-delta nicotinic receptor in human TE671 cells assessed as inhibition varbamylcholine-induced radiolabeled Rb+ influx at by liquid scintillation counting; assay type: functional, cell-based, TE-671; summary of the method: as §2
Chain of Acetylcholine receptor; alpha1/beta1/delta/gamma (P02708 whole entry): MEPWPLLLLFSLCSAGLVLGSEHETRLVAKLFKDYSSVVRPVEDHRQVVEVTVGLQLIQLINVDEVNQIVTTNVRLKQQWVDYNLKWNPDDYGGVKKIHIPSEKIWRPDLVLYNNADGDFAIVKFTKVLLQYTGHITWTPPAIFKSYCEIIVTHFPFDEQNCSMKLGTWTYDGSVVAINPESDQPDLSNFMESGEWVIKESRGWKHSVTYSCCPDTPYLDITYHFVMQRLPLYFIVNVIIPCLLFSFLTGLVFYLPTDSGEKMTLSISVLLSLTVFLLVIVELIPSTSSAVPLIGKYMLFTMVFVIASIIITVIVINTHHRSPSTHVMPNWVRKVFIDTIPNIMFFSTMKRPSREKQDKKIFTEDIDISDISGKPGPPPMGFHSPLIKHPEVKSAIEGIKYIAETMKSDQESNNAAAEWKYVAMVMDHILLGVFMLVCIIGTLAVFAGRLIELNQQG
Chain of Acetylcholine receptor; alpha1/beta1/delta/gamma (P07510 whole entry): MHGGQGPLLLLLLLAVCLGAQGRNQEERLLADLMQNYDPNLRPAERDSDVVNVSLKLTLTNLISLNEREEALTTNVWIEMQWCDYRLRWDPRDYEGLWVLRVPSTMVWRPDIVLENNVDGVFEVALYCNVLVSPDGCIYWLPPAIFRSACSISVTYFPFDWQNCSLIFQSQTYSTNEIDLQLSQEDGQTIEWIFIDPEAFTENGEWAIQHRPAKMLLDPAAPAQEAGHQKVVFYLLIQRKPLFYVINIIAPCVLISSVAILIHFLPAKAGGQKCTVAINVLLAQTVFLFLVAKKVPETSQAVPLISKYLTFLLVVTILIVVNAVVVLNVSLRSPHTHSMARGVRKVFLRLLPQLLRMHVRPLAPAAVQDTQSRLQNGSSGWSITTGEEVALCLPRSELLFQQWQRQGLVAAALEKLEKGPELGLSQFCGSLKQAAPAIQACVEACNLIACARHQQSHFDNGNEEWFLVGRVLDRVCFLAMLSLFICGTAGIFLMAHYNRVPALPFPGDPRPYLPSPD
Chain of Acetylcholine receptor; alpha1/beta1/delta/gamma (P11230 whole entry): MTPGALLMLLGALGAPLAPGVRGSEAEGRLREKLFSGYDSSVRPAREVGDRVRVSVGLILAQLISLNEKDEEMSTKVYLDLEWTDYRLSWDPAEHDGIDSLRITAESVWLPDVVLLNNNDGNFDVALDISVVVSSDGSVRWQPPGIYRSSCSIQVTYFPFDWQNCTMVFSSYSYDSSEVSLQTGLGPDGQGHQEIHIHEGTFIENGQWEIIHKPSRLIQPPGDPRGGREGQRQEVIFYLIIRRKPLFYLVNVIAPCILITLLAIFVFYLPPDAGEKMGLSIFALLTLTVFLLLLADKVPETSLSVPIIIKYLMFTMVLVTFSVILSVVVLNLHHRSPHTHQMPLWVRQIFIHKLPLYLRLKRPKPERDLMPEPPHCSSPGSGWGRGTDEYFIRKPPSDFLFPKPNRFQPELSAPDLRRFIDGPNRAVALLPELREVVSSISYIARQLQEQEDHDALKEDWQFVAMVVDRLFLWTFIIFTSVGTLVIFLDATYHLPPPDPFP
Chain of Acetylcholine receptor; alpha1/beta1/delta/gamma (Q07001 whole entry): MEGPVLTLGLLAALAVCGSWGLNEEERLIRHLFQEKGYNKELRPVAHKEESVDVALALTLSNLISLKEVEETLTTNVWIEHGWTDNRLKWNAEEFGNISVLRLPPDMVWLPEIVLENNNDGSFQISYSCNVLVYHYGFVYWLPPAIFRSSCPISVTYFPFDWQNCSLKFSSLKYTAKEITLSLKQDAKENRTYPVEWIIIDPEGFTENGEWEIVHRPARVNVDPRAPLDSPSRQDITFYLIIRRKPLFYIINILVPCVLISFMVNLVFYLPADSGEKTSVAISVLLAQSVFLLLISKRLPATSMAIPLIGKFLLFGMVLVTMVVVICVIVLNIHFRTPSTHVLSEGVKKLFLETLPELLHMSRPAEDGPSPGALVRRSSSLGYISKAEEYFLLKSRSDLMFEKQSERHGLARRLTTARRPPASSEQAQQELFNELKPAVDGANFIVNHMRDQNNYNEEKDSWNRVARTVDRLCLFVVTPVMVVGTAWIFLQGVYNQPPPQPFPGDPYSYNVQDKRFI

Chain of Sodium-dependent serotonin transporter (P31645 whole entry): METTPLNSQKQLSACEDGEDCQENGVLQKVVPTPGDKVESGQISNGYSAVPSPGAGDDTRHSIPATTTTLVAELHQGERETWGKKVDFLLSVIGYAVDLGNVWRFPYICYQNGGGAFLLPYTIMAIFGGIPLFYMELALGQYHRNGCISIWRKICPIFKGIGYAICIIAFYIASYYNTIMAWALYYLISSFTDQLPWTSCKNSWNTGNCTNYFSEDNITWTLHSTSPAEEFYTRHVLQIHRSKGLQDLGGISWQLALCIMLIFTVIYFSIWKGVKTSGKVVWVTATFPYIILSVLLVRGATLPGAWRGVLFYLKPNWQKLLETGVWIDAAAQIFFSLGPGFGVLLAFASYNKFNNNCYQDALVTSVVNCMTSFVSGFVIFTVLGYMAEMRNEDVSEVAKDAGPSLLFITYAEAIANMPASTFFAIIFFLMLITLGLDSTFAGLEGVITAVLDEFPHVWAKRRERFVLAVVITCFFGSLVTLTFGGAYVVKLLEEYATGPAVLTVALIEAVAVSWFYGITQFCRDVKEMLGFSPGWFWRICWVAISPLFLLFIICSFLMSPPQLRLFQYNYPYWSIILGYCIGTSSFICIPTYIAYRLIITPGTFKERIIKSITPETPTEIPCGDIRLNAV
Chain of Sodium-dependent dopamine transporter (Q01959 whole entry): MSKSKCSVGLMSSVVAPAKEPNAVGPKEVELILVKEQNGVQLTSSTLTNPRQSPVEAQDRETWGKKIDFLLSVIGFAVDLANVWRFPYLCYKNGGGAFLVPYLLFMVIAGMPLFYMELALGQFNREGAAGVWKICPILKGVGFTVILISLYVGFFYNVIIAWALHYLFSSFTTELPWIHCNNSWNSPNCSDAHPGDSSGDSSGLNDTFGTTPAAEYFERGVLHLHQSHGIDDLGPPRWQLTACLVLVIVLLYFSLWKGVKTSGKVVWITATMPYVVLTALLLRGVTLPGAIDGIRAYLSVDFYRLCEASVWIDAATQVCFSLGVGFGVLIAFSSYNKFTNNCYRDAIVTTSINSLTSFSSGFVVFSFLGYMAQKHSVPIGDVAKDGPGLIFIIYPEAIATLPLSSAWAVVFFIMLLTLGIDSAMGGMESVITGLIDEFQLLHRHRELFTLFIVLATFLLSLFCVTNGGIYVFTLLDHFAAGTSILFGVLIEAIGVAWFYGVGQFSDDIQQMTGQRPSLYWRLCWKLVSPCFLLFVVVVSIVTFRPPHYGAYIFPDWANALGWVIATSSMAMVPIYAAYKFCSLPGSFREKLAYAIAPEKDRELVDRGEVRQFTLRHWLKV
T1 sequence (P30926 whole entry): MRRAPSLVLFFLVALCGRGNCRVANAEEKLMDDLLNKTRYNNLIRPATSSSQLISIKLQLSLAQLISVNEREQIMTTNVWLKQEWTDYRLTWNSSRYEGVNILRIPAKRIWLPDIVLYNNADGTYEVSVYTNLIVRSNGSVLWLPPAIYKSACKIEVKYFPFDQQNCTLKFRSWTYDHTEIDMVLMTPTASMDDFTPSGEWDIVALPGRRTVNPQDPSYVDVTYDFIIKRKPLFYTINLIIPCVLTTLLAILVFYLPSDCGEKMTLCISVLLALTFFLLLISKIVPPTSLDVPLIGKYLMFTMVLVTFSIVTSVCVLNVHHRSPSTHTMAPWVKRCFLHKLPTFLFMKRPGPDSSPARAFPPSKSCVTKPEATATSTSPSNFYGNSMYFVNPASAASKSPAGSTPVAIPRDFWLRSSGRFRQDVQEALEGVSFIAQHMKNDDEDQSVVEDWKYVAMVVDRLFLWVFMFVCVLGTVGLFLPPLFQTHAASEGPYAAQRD
T1 sequence (P43681 whole entry): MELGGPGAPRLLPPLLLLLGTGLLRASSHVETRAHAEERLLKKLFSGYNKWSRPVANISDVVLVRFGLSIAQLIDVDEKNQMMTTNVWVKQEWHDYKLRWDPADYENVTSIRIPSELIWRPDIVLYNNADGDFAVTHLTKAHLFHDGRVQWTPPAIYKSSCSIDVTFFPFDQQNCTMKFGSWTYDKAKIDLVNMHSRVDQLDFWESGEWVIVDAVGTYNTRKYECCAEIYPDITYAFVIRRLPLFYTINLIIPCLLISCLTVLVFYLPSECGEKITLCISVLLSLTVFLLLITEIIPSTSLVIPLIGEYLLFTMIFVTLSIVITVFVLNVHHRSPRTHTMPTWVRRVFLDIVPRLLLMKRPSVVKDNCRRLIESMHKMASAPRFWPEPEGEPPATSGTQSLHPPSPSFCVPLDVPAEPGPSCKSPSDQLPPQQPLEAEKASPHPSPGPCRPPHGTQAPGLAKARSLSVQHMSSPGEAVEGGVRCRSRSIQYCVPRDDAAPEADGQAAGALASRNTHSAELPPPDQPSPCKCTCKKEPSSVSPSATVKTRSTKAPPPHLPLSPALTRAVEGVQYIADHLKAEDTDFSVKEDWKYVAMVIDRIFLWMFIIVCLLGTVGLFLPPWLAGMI
Chain of Sodium-dependent noradrenaline transporter (P23975 whole entry): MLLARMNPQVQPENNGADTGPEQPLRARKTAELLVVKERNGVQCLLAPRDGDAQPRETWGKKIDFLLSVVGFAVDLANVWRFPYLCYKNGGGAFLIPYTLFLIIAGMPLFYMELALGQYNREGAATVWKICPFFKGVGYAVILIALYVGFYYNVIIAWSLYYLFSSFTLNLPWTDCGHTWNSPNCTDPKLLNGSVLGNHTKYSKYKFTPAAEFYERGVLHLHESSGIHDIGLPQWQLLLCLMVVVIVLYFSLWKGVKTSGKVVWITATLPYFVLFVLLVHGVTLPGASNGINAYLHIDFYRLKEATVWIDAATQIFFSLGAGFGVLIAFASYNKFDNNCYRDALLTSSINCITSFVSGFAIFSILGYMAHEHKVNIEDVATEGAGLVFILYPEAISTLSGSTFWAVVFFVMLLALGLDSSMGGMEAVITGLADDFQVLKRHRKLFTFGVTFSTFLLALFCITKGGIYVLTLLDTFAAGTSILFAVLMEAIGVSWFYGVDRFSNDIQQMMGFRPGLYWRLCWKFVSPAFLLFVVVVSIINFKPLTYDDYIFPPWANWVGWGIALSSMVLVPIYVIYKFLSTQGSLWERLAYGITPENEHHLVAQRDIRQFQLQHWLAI

| Structure (SMILES) | IC50 (Mus musculus [1]) [mg/kg] | Activity [2] | IC50 (Mus musculus [3]) [mg/kg] | Ratio IC50 (SH-EP1) | Activity (Mus musculus [4]) | Activity [5] | Activity (Mus musculus [6]) | IC50 (Mus musculus [7]) [mg/kg] | IC50 (Mus musculus [8]) [mg/kg] | Ratio IC50 (SH-SY5Y) | IC50 [9] [µM] | IC50 [10] [µM] | IC50 [11] [nM] | IC50 [12] [nM] | IC50 [13] [µM] |
| --- | --- | --- | --- | --- | --- | --- | --- | --- | --- | --- | --- | --- | --- | --- | --- |
| CC1NC(C)(C)COC1(O)c1ccc(Cl)c(Cl)c1 (racemic) | > 15 | inactive | > 15 | 175 | Non-toxic | inactive | Non-toxic | 8.8 | > 15 | 23 | – | – | – | – | – |
| CCC[C@@H]1NC(C)(C)CO[C@@]1(O)c1cccc(Cl)c1 | 4.7 | inactive | > 15 | 240 | Non-toxic | inactive | Non-toxic | 0.004 | > 15 | 154 | 18 | 4.13 | 31 | 30 | 10 |

From ChEMBL document CHEMBL1177712, “Synthesis and characterization of in vitro and in vivo profiles of hydroxybupropion analogues: aids to smoking cessation” (J Med Chem, 2010)
